Active and inactive are the calls of the source. No cut-off for these calls is given here.

19 molecules from ChEMBL document CHEMBL2040719, “Fragment-based design of symmetrical bis-benzimidazoles as selective inhibitors of the trimethoprim-resistant, type II R67 dihydrofolate reductase” (J Med Chem, 2012) can be followed below.

Series [1] is described as follows: Inhibition of Escherichia coli R67 DHFR. In outline: (§1)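 His-tagged R67 DHFR purified from E. coli by Ni affinity with an imidazole gradient. Activity followed as NADPH plus DHF depletion at 340 nm (Δε 12800 M⁻¹cm⁻¹) in 400 mM HEPES pH 7.0 with 10% final DMSO. Reactions started with 250 nM enzyme; initial rates (<10% conversion). Ki via Cheng–Prusoff with KM(NADPH) 1.6 μM, assuming competitive inhibition.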

The test system of a further series is Escherichia coli. The series is described as follows: Antibacterial activity against Escherichia coli […] expressing […] up to 1 mM in presence of 50 ug/mL Trimethoprim. The series is classed as functional, organism-based. Put shortly: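 E. coli XL1-Blue expressing R67 DHFR grown in M9 minimal medium with 50 μg/mL TMP to block chromosomal DHFR; growth inhibition tested up to 1 mM (maximal concentration).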

A short description of series [2]: Inhibition of recombinant type N-terminal His6-tagged 2 R67 DHFR expressed in Escherichia coli BL21 using DHF as substrate by spectrophotometry. In outline: as §1
In series [3] the target is T1, Dihydrofolate reductase (Homo sapiens) (UniProt P00374).
T1 sequence (whole entry): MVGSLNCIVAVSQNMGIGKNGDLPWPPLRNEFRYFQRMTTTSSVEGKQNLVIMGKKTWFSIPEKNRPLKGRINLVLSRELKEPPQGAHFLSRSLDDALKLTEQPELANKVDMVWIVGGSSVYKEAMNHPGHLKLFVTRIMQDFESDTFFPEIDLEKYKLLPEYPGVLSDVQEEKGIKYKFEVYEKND
Briefly: Inhibition of human chromosomal DHFR expressed in Escherichia coli BL21 using DHF as substrate assessed as remaining activity at 1 mM by spectrophotometry relative to control. Put shortly: (§2)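 Human chromosomal DHFR overexpressed in E. coli BL21(DE3). Spectrophotometric assay at 340 nm following NADPH/DHF depletion in 50 mM potassium phosphate pH 8.0, 10% final DMSO, initial rates. Each compound was tested at its highest concentration allowed by solubility and absorbance; activity reported relative to the uninhibited control.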

Series [4] in a line: Cytotoxicity against mouse 3T6 cells assessed as cell death at 200 uM after 72 hrs by MTT assay. The series is classed as cell-based. Put shortly: (§3)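 Mouse 3T6 embryonic fibroblasts in DMEM + 10% heat-inactivated FBS, 37 °C, 5% CO2, seeded at 5×10³ cells/well. Eight dilutions 0.05–200 μM from DMSO, medium with compound renewed at 24 h, 48 h further incubation. MTT 3 h, read at 540 nm with 690 nm reference. Triplicates; % inhibition versus blank-corrected solvent controls; IC50 from the plot.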

The target in series [5] is T1, Dihydrofolate reductase (Homo sapiens). The series is described as follows: Inhibition of human chromosomal DHFR expressed in Escherichia coli BL21 using DHF as substrate assessed as remaining activity at 5 mM by spectrophotometry relative to control. Put shortly: as §2
A short description of series [6]: Competitive inhibition of recombinant R67 DHFR expressed in Escherichia coli BL21 using DHF as substrate by Dixon plot analysis in the presence of 5 to 80 uM NADPH. In outline: (§4)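 Dixon method in 50 mM potassium phosphate pH 7.0, 10% DMSO. NADPH series: DHF fixed at 50 μM, NADPH at 5 or 80 μM, inhibitor over a range spanning Ki. DHF series: NADPH fixed at 50 μM. Reciprocal rates plotted against inhibitor concentration; Ki taken from the slope intersection; triplicates, mean ± SD.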

Series [7] is described as follows: Competitive inhibition of recombinant R67 DHFR expressed in Escherichia coli BL21 using 25 to 164 uM DHF as substrate by Dixon plot analysis in the presence of 50 uM of NADPH. In outline:
as §4

The target of series [8] is T1, Dihydrofolate reductase (Homo sapiens). Briefly: Inhibition of human chromosomal DHFR expressed in Escherichia coli BL21 using DHF as substrate assessed as remaining activity at 400 uM by spectrophotometry relative to control.
The nature of series [9]: Cytotoxicity against mouse 3T6 cells after 72 hrs by MTT assay. The series is classed as cell-based. Put shortly:
as §3

Series [10] deals with T1, Dihydrofolate reductase (Homo sapiens). The series is described as follows: Inhibition of human chromosomal DHFR expressed in Escherichia coli BL21 using DHF as substrate assessed as remaining activity at 10 mM by spectrophotometry relative to control. In outline:
as §2

For series [11] the target is unchanged. The series is described as follows: Inhibition of human chromosomal DHFR expressed in Escherichia coli BL21 using DHF as substrate assessed as remaining activity at 300 uM by spectrophotometry relative to control.
Series [12] shares this target. Briefly: Inhibition of human chromosomal DHFR expressed in Escherichia coli BL21 using DHF as substrate assessed as remaining activity at 2.5 mM by spectrophotometry relative to control. In outline: as §2
For series [13] the target is unchanged. Briefly: Inhibition of human chromosomal DHFR expressed in Escherichia coli BL21 using DHF as substrate assessed as remaining activity at 30 mM by spectrophotometry relative to control. In outline:
as §2

Usually Ki stands for the equilibrium dissociation constant of an inhibitor or competing ligand from its target. Regarding `CO[C@@H]1[C@@H](OC(N)=O)[C@@H](O)[C@H](Oc2ccc3c(O)c(NC(=O)c4ccc(O)c(CC=C(C)C)c4)c(=O)oc3c2C)OC1(C)C` [NOVOBIOCIN], the Ki in series [1] is 70 µM.
What is called IC50 is the point on the concentration scale where inhibition reaches its midpoint. `O=C(O)c1ccc2[nH]c(-c3ccc(OCC(O)COc4ccc(-c5nc6cc(C(=O)O)ccc6[nH]5)cc4)cc3)nc2c1`: in the series with Escherichia coli, the result was inactive. Further, in series [2], the IC50 is 130 µM and the inhibition constant (Ki) was determined as 4 µM. In series [3], the Activity amounted to 95%. For the same molecule, the Activity in series [4] stood at 40%.
On to `COc1cc2c(OC)cccc2cc1C(=O)O`, for which, in [2], the IC50 was 1800 µM and the Ki came to 55 µM. Further, in series [5], the Activity stood at 14%.
With `Nc1c(/N=N/c2ccc(-c3ccc(/N=N/c4cc(S(=O)(=O)O)c5ccccc5c4N)cc3)cc2)cc(S(=O)(=O)O)c2ccccc12` [CONGO RED], affinity in [1] was put at a Ki of 2 µM.
As to `O=C(O)c1ccc2[nH]c(-c3ccc(OCCCCCOc4ccc(-c5nc6cc(C(=O)O)ccc6[nH]5)cc4)cc3)nc2c1`, the inhibition constant Ki was determined as 4.2 µM in series [6], 9.7 µM in series [7] and 2 µM in [2]. Also, the result in the series with Escherichia coli was inactive. For the same molecule, the concentration for half-maximal inhibition (IC50) in [2] stood at 64 µM. Further, the Activity in series [4] is 40%; in series [8], 95%.
With `c1ccc2[nH]cnc2c1`, the inhibition entry in series [2] is “inactive”.
As for `O=C(O)c1ccc(OCCCCCOc2ccc(C(=O)O)cc2)cc1`, the results for the concentration for half-maximal inhibition (IC50) in [2] and in series [9] were at least 1000 µM and 34 µM, respectively. For the same molecule, the Activity in series [3] was 100%.
With `O=C(O)c1ccc2cc(O)ccc2c1`, in series [2], the IC50 worked out at 6100 µM and the Ki stood at 190 µM. In addition, the Activity in [10] is 13%.
Consider `COc1ccc2cc(C(=O)O)ccc2c1`, for which, in series [2], the inhibition result is “inactive”.
For `c1ccc2[nH]c(-c3ccc(OCCCCCOc4ccc(-c5nc6ccccc6[nH]5)cc4)cc3)nc2c1`, the values for the half-maximal inhibitory concentration (IC50) in series [2] and in series [9] were at least 300 µM and 0.98 µM, respectively. The Activity in [11] came to 110%.
`O=C(O)c1ccc2[nH]cnc2c1`: in [2], the IC50 was 2600 µM and the inhibition constant (Ki) was 80 µM. Further, in series [10], the Activity came to 75%.
Regarding `Nc1ccc2cc(C(=O)O)ccc2c1`, in series [2], the IC50 came to 1700 µM and the Ki was determined as 51 µM. Moreover, in [12], the Activity stood at 14%.
In the case of `Oc1nncc2ccccc12` [PHTHALAZINONE], in series [2], the IC50 was determined as 17000 µM and the inhibitory constant (Ki) is 530 µM. In addition, the Activity in [13] turned out to be 97%.
On to `Nc1cc2ccccc2cc1C(=O)O`, for which the inhibition entry in series [2] was “inactive”.
Same read-out and setting: for `Cc1nc2cc(C(=O)O)ccc2[nH]1` the value was “inactive”.
With `O=C(O)c1cc2nccnc2s1`, in series [2], the IC50 is 2000 µM and the Ki stood at 61 µM. For the same molecule, in series [5], the Activity was 37%.
As to `O=C(O)c1ccc2[nH]nnc2c1`, in series [2], the IC50 is 8400 µM and the Ki is 260 µM. Further, the Activity in series [13] worked out at 69%.
`O=C(O)c1ccc2c(c1)OCO2`: the inhibition entry in [2] is “inactive”.
Same read-out and setting: the value for `CC(C)n1nnc2cc(C(=O)O)ccc21` was “inactive”.
